# Results as given in ChEMBL document CHEMBL2040844, “Anthranilic acid-based diamides derivatives incorporating aryl-isoxazoline pharmacophore as potential anticancer agents: design, synthesis and biological evaluation” (Eur J Med Chem, 2012).
# Key:
# [1] = test system: BGC-823; test: Growth inhibition of human BGC823 cells at 40 ug/ml after 72 hrs by MTT assay; format: functional; settings: BGC-823, 72 h, read-out: GI
# How it was run: (§1)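 Single-concentration screen at 40 µg/mL, reported as % cell growth inhibition. Cells were seeded at 2 × 10⁴ per well, grown to subconfluence, then treated for 72 h at 37 °C in humidified 5% CO₂. MTT was added for 4 h, formazan was dissolved in DMSO, and absorbance was read at 570 nm. Triplicate wells, three independent experiments; 5-FU served as positive control.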
# [2] = test system: MCF7; test: Growth inhibition of human MCF7 cells at 40 ug/ml after 72 hrs by MTT assay; format: functional; settings: MCF7, 72 h, read-out: GI; how it was run: as §1
# [3] = test system: HepG2; test: Growth inhibition of human HepG2 cells at 40 ug/ml after 72 hrs by MTT assay; format: functional; settings: HepG2, 72 h, read-out: GI; how it was run: as §1
# [4] = test system: SGC-7901; test: Growth inhibition of human SGC7901 cells at 40 ug/ml after 72 hrs by MTT assay; format: functional; settings: SGC-7901, 72 h, read-out: GI; how it was run: as §1
# [5] = test system: NCI-H460; test: Growth inhibition of human NCI-H460 cells at 40 ug/ml after 72 hrs by MTT assay; format: functional; settings: NCI-H460, 72 h, read-out: GI; how it was run: as §1
# [6] = test system: BGC-823; test: Cytotoxicity against human BGC823 cells after 72 hrs by MTT assay; format: functional, cell-based; settings: for IC50: BGC-823, 72 h
# How it was run: (§2)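 MTT assay. Cells were seeded at 2 × 10⁴ per well, grown to subconfluence, then exposed to serial dilutions of compound in test medium for 72 h at 37 °C in humidified 5% CO₂. MTT was added for 4 h, formazan was dissolved in DMSO, and absorbance was read at 570 nm. IC50 values were derived from dose-response. Triplicate wells, three independent experiments; 5-FU served as positive control.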
# [7] = test system: NCI-H460; test: Cytotoxicity against human NCI-H460 cells after 72 hrs by MTT assay; format: functional, cell-based; settings: NCI-H460, 72 h; how it was run: as §2
# [8] = test system: SGC-7901; test: Cytotoxicity against human SGC7901 cells after 72 hrs by MTT assay; format: functional, cell-based; settings: SGC-7901, 72 h; how it was run: as §2
# [9] = test system: HepG2; test: Cytotoxicity against human HepG2 cells after 72 hrs by MTT assay; format: functional, cell-based; settings: for IC50: HepG2, 72 h; how it was run: as §2
# [10] = test system: MCF7; test: Cytotoxicity against human MCF7 cells after 72 hrs by MTT assay; format: functional, cell-based; settings: MCF7, 72 h; how it was run: as §2
SMILES,inhibition of growth at 40 µg/mL [1],inhibition of growth at 40 µg/mL [2],inhibition of growth at 40 µg/mL [3],inhibition of growth at 40 µg/mL [4],inhibition of growth at 40 µg/mL [5],IC50 [6],IC50 [7],IC50 [8],IC50 [9],IC50 [10],Activity [6],Activity [9]
CNC(=O)c1ccccc1NC(=O)C1CC(c2ccc(F)cc2)=NO1 (centres undefined),21.4%,0%,9.1%,0%,0%,,,,,,,
Cc1cc(Cl)cc(C(=O)NC(C)C)c1NC(=O)C1CC(c2ccc(Cl)cc2)=NO1 (centres undefined),38.7%,3.9%,12.3%,24.2%,10.3%,,,,,,,
Cc1cc(Cl)cc2c(=O)oc(C3CC(c4ccc(Cl)cc4)=NO3)nc12 (centres undefined),31.5%,37.7%,52.4%,35.6%,58.1%,54.4 µM,41.9 µM,68.8 µM,43.6 µM,68.7 µM,,
CC(C)NC(=O)c1ccccc1NC(=O)C1CC(c2ccc(Cl)cc2)=NO1 (centres undefined),14.6%,0%,5.5%,13.6%,0%,,,,,,,
Cc1cc(Cl)cc(C(=O)NC(C)C)c1NC(=O)C1CC(c2ccc(F)cc2)=NO1 (centres undefined),0%,4.8%,13.6%,17.2%,0%,,,,,,,
CCN(CC)C(=O)c1cc(Cl)cc(C)c1NC(=O)C1CC(c2cc(OC)c(OC)c(OC)c2)=NO1 (centres undefined),27.8%,23.5%,28.6%,28.3%,0%,,,,,,,
COc1cc(C2=NOC(C(=O)Nc3ccccc3C(=O)NC(C)C)C2)cc(OC)c1OC (centres undefined),0%,0%,11.7%,0%,0%,,,,,,,
COc1cc(C2=NOC(C(=O)Nc3c(C)cc(Cl)cc3C(=O)NC(C)C)C2)cc(OC)c1OC (centres undefined),11.7%,9.1%,12.9%,0%,0.5%,,,,,,,
CCCNC(=O)c1cc(Cl)cc(C)c1NC(=O)C1CC(c2ccc(F)cc2)=NO1 (centres undefined),23.5%,33%,29.1%,30.5%,20%,> 100 µM,> 100 µM,> 100 µM,> 100 µM,> 100 µM,,
CNC(=O)c1cc(Cl)cc(C)c1NC(=O)C1CC(c2ccc(Cl)cc2)=NO1 (centres undefined),13.2%,22.6%,18.7%,24.6%,0%,> 100 µM,> 100 µM,> 100 µM,> 100 µM,> 100 µM,,
COc1cc(C2=NOC(C(=O)Nc3c(C)cc(Cl)cc3C(=O)NC3CCCCC3)C2)cc(OC)c1OC (centres undefined),69.7%,62.7%,64%,60.2%,74%,23.3 µM,24.7 µM,36.8 µM,34.8 µM,22.4 µM,Dose-dependent effect,Dose-dependent effect
CC(C)NC(=O)c1ccccc1NC(=O)C1CC(c2ccc(F)cc2)=NO1 (centres undefined),21.5%,0%,0%,10.3%,0%,,,,,,,
CCN(CC)C(=O)c1cc(Cl)cc(C)c1NC(=O)C1CC(c2ccc(Cl)cc2)=NO1 (centres undefined),59.6%,62.1%,59.2%,76.3%,63.5%,36.5 µM,37.5 µM,37.4 µM,37.7 µM,34.5 µM,Dose-dependent effect,Dose-dependent effect
CCN(CC)C(=O)c1cc(Cl)cc(C)c1NC(=O)C1CC(c2ccc(F)cc2)=NO1 (centres undefined),36.4%,14.4%,18.2%,15.8%,10%,> 100 µM,> 100 µM,> 100 µM,> 100 µM,> 100 µM,,
CNC(=O)c1cc(Cl)cc(C)c1NC(=O)C1CC(c2cc(OC)c(OC)c(OC)c2)=NO1 (centres undefined),34.1%,26.1%,30.6%,27.3%,5.5%,54.1 µM,> 100 µM,65.5 µM,67.6 µM,> 100 µM,,
CNC(=O)c1ccccc1NC(=O)C1CC(c2cc(OC)c(OC)c(OC)c2)=NO1 (centres undefined),20.8%,9.1%,31.4%,12%,0%,,,,,,,
CNC(=O)c1ccccc1NC(=O)C1CC(c2ccc(Cl)cc2)=NO1 (centres undefined),13.3%,16.5%,50.6%,7.8%,5.7%,,,,,,,
CCCNC(=O)c1cc(Cl)cc(C)c1NC(=O)C1CC(c2ccc(Cl)cc2)=NO1 (centres undefined),24.5%,22.2%,16.7%,14.7%,13.6%,,,,,,,
Cc1cc(Cl)cc(C(=O)NC2CCCCC2)c1NC(=O)C1CC(c2ccc(F)cc2)=NO1 (centres undefined),34.3%,24.8%,10%,15.6%,33.3%,,,,,,,
Cc1cc(Cl)cc(C(=O)NC2CCCCC2)c1NC(=O)C1CC(c2ccc(Cl)cc2)=NO1 (centres undefined),18.3%,9.6%,15.6%,3.1%,15.1%,,,,,,,
Cc1cc(Cl)cc(C(=O)Nc2ccccc2)c1NC(=O)C1CC(c2ccc(F)cc2)=NO1 (centres undefined),26.4%,17%,5.1%,11.6%,0%,,,,,,,
CNC(=O)c1cc(Cl)cc(C)c1NC(=O)C1CC(c2ccc(F)cc2)=NO1 (centres undefined),14.6%,40.8%,26.7%,12.8%,42.9%,> 100 µM,50.3 µM,> 100 µM,> 100 µM,> 100 µM,,
O=c1[nH]cc(F)c(=O)[nH]1 [FLUOROURACIL],85.7%,80.4%,81.3%,80.8%,89.7%,4.5 µM,2.4 µM,6.3 µM,4.8 µM,12.5 µM,,
CCCNC(=O)c1cc(Cl)cc(C)c1NC(=O)C1CC(c2cc(OC)c(OC)c(OC)c2)=NO1 (centres undefined),28%,29.1%,21.1%,15.4%,9.5%,> 100 µM,> 100 µM,> 100 µM,> 100 µM,> 100 µM,,
COc1cc(C2=NOC(c3nc4c(C)cc(Cl)cc4c(=O)o3)C2)cc(OC)c1OC (centres undefined),0%,12.4%,16.5%,0%,0%,> 100 µM,> 100 µM,> 100 µM,> 100 µM,> 100 µM,,
Cc1cc(Cl)cc2c(=O)oc(C3CC(c4ccc(F)cc4)=NO3)nc12 (centres undefined),72.1%,54.7%,38.9%,42.7%,64.6%,34.9 µM,35.8 µM,53.4 µM,53.4 µM,51.9 µM,,
